This is an account of results in ChEMBL document CHEMBL2413003, “3-Carboxamido-5-aryl-isoxazoles as new CB2 agonists for the treatment of colitis” (Bioorg Med Chem, 2013).

Calls of active or inactive are those of the source. The calls are words filed in the database; no cut-off is given here.

For data set [1], the target named is T1, Cannabinoid receptor 2 (Homo sapiens, UniProt P34972). The experiment in a line: Displacement of [3H]-CP55,940 from human CB2 receptor expressed in CHO membranes after 1 hr by liquid scintillation counting. The class given is cell membranes. The gist of the method:
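0.5 nM [3H]-CP-55,940 on 6 µg hCB2-CHO membranes in 20 mM Hepes, 5 mM MgCl2, 1 mM EDTA, 0.3% BSA, pH 7.4, 1 h at 30 °C. Filtered over GF/C and counted by scintillation. Nonspecific binding with 5 µM (R)-(+)-WIN 55,212-2; DMSO <0.1%. Screened first at 10 µM; Ki by nonlinear regression of competition curves where displacement >60%; ≥4 experiments in duplicate.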
A general note: In a radioligand displacement assay an active substance lowers the binding of a labelled ligand.

For another data set, the target named is Cannabinoid receptor 1 (Homo sapiens, UniProt P21554). As to the kind of experiment: Displacement of [3H]-SR141716A from human CB1 receptor expressed in CHO membranes after 1 hr by liquid scintillation counting. The class given is cell membranes.
Sequence of Cannabinoid receptor 1 (P21554 whole entry, looked up): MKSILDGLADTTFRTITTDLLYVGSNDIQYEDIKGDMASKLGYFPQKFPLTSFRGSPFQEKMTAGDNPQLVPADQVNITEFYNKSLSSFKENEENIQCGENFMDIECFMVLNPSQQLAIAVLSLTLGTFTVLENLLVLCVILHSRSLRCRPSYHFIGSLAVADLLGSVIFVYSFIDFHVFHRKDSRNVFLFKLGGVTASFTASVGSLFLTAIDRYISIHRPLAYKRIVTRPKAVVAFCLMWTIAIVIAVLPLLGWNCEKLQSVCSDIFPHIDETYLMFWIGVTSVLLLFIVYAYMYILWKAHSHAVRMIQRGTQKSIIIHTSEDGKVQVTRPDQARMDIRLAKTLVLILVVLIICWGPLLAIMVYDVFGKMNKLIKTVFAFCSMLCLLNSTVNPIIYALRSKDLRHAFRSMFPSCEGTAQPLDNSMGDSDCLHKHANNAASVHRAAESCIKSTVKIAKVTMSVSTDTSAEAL
For the next data set, the system named is HT-29. As to the kind of experiment: Antiproliferative activity against human HT-29 cells at 10 uM after 72 hrs by MTS assay. The format is cell-based. The settings on record: ht-29, 72 h. The gist of the method:
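HT29 cells grown in DMEM-Glutamax with 10% FBS and penicillin/streptomycin, 37 °C, 5% CO2. Plated at 3000 cells/well in triplicate, left 24 h, then exposed to 10 µM compound (<0.1% DMSO) for 72 h. Growth read by colorimetric MTS reduction to formazan, given as % proliferation inhibition; ≥4 experiments in duplicate.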

Data set [2] concerns the target T1, Cannabinoid receptor 2. The experiment in a line: Agonist activity at human CB2 receptor expressed in CHO membranes assessed as [35S]-GTPgammaS binding after 1 hr. The class given is functional, cell membranes. Summed up: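 hCB2-CHO membranes (10 µg protein) in 20 mM Hepes, 10 mM MgCl2, 100 mM NaCl, 0.1% BSA, pH 7.4, with 30 µM GDP. Started with 0.1 nM [35S]-GTPγS (final) and run 1 h at 30 °C, then filtered and counted. Nonspecific binding taken with 100 µM Gpp(NH)p; basal activity set at 100%. EC50 and Emax by nonlinear regression, ≥4 experiments in duplicate.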
On the technique in general: GTPγS is a poorly hydrolysed GTP analogue; its binding reports G protein activation.

For another data set, the species on record is Homo sapiens. The experiment in a line: Selectivity ratio of Ki for human CB1 receptor expressed in CHO membranes to Ki for human CB2 receptor expressed in CHO membranes. The format is cell membranes.
The test system of data set [3] is Mus musculus. The experiment in a line: Anticolitis activity in DSS-induced acute colitis C57/Bl6 mouse model assessed as reduction in ratio of Kc mRNA to POLR2A mRNA level at 10 mg/kg, ip qd for 7 days measured after 7 days by RT-PCR analysis (reference value: 68.9 +/-9.8 no unit ). The format is functional. The settings on record: route intraperitoneal.
In data set [4] the test system is Mus musculus. As to the kind of experiment: Anticolitis activity in DSS-induced acute colitis C57/Bl6 mouse model assessed as reduction in ratio of IL-1beta mRNA to POLR2A mRNA level at 10 mg/kg, ip qd for 7 days measured after 7 days by RT-PCR analysis (reference value: 105.1 +/-17.0 no unit ). The format is functional. The settings on record: route intraperitoneal.

Data set [5] concerns Mus musculus. As to the kind of experiment: Toxicity in DSS-induced acute colitis C57/Bl6 mouse model assessed as rovert reactions at 10 mg/kg, ip qd for 7 days measured after 7 days. The format is organism-based. Also noted: dose 10 mg/kg, route intraperitoneal. Particulars: in vivo, 168 h.
The test system of data set [6] is Mus musculus. The experiment in a line: Anticolitis activity in DSS-induced acute colitis C57/Bl6 mouse model assessed as effect on TNF-alpha levels at 10 mg/kg, ip qd for 7 days measured after 7 days by RT-PCR analysis relative to vehicle-treated control. Set-up: dose 10 mg/kg. The format is functional, organism-based.
Data set [7] has as its system Mus musculus. The experiment in a line: Anticolitis activity in DSS-induced acute colitis C57/Bl6 mouse model assessed as reduction in colon inflammation at 10 mg/kg, ip qd for 7 days measured after 7 days by histological analysis relative to vehicle-treated control. The class given is functional, organism-based. Also noted: dose 10 mg/kg. The gist of the method:
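In DSS-colitic male C57BL6 mice given 10 mg/kg ip daily for 7 days in cyclodextrin vehicle, May-Grünwald-Giemsa-stained distal colon sections were scored for inflammatory infiltrate (0–3) and tissue damage (0–3), n = 10.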

Data set [8] deals with Mus musculus. As to the kind of experiment: Anticolitis activity in DSS-induced acute colitis C57/Bl6 mouse model assessed as reduction in disease activity index at 10 mg/kg, ip qd for 7 days measured after 7 days relative to vehicle-treated control. The format is functional, organism-based. Set-up: dose 10 mg/kg.
Data set [9] has as its system Mus musculus. As to the kind of experiment: Anticolitis activity in DSS-induced acute colitis C57/Bl6 mouse model assessed as change in body weight at 10 mg/kg, ip qd for 7 days measured after 7 days (reference value: 83.1 +/- 2.2 %). The class given is functional. The settings on record: route intraperitoneal.
Data set [10] concerns Mus musculus. As to the kind of experiment: Anticolitis activity in DSS-induced acute colitis C57/Bl6 mouse model assessed as increase in colon length at 10 mg/kg, ip qd for 7 days measured after 7 days (reference value: 4.6 +/- 0.2 cm). The settings on record: route intraperitoneal. The format is functional.

T1 sequence (P34972 whole entry): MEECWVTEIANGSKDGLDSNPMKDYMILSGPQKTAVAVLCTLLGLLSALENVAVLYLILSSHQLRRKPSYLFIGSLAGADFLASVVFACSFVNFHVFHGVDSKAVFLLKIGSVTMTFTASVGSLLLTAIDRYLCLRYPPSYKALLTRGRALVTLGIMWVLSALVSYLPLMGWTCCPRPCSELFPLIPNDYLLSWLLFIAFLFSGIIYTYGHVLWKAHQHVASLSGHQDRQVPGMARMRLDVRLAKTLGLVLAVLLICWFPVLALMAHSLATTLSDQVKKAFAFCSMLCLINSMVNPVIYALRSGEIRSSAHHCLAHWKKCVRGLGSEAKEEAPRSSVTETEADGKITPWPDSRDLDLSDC

Broadly, the Ki is the dissociation constant of the complex between target and ligand, obtained from inhibition or displacement. Low readings indicate a stronger hold on the target, high ones a looser hold on the target. For the compound `CCCCCOc1ccccc1-c1cc(C(=O)Nc2nnc(C)s2)no1`, the Ki on Cannabinoid receptor 2 [1] is above 3000 nM.

In the case of `O=C(NC12CC3CC(CC(C3)C1)C2)c1cc(-c2ccccc2)on1`, the Ki on Cannabinoid receptor 2 [1] was above 1000 nM.

Broadly, the EC50 is the concentration that produces a half-maximal response. Consider `CCCCOc1ccccc1-c1cc(C(=O)NC23CC4CC(CC(C4)C2)C3)no1`, for which the values for the Ki on Cannabinoid receptor 1 and on Cannabinoid receptor 2 [1] were above 3000 nM and 369 nM, respectively. Besides, in the data set with HT-29, the Activity came out at 2%. The concentration for a half-maximal effect (EC50) at Cannabinoid receptor 2 [2] worked out at 2.88 nM. The Ratio Ki in the data set filed under Homo sapiens was above 8.

As for `CCCCCOc1ccccc1-c1cc(C(=O)NC23CC4CC(CC(C4)C2)C3)no1`, the inhibitory constant (Ki) was above 3000 nM on Cannabinoid receptor 1 and 36 nM at Cannabinoid receptor 2 [1]. Further, the Activity with HT-29 stood at 0%. Further, on Cannabinoid receptor 2 [2], the 50% effective concentration (EC50) was determined as 2.9 nM. The Ratio Ki in the data set listed under Homo sapiens is above 83.

As to `CCCCCOc1ccccc1-c1cc(C(=O)NC2CCCCC2)no1`, the Ki is above 3000 nM on Cannabinoid receptor 1 and 22.8 nM on Cannabinoid receptor 2 [1]. Besides, in the data set on HT-29, the Activity amounted to 37%. In addition, at Cannabinoid receptor 2 [2], the concentration for a half-maximal effect (EC50) stood at 1.9 nM. The Ratio Ki in the data set filed under Homo sapiens was above 131.

As to `COc1ccccc1-c1cc(C(=O)NC23CC4CC(CC(C4)C2)C3)no1`, the results for the inhibition constant (Ki) at Cannabinoid receptor 1 and at Cannabinoid receptor 2 [1] were above 3000 nM and 70.1 nM, respectively. In addition, the EC50 on Cannabinoid receptor 2 [2] is 2.56 nM. In the data set listed under Homo sapiens, the Ratio Ki is above 42.

Take `CCCCCOc1ccc(-c2cc(C(=O)NC34CC5CC(CC(C5)C3)C4)no2)cc1`: at Cannabinoid receptor 2 [1], the Ki is above 1000 nM.

With `CCCOc1ccccc1-c1cc(C(=O)NC23CC4CC(CC(C4)C2)C3)no1`, the results for the Ki at Cannabinoid receptor 1 and on Cannabinoid receptor 2 [1] were above 1000 nM and 79.6 nM, respectively. In the data set with HT-29, the Activity came out at 8%. Further, the EC50 at Cannabinoid receptor 2 [2] is 2.21 nM. In the data set listed under Homo sapiens, the Ratio Ki was above 12.

As to `CCCCCOc1ccccc1-c1cc(C(=O)NC2CCCC2)no1`, the inhibition constant Ki at Cannabinoid receptor 1 was above 1000 nM; on Cannabinoid receptor 2 [1], 60.9 nM. For the same compound, the Activity with HT-29 was 13%. Further, the concentration giving a half-maximal response (EC50) at Cannabinoid receptor 2 [2] was found to be 2.1 nM. Moreover, in the data set listed under Homo sapiens, the Ratio Ki was above 16.

As to `CCCCCOc1ccccc1-c1cc(C(=O)NC2CCC2)no1`, the Ki on Cannabinoid receptor 1 is above 1000 nM; on Cannabinoid receptor 2 [1], 412 nM. The Activity in the data set with HT-29 was 46%. Moreover, the EC50 at Cannabinoid receptor 2 [2] is 4.4 nM. Also, the Ratio Ki in the data set filed under Homo sapiens is above 2.

`CCCCCOc1ccccc1-c1cc(C(=O)Nc2ccccc2)no1` gave an inhibitory constant (Ki) at Cannabinoid receptor 2 [1] above 1000 nM.

Turning to `CCCCCCCOc1ccccc1-c1cc(C(=O)NC23CC4CC(CC(C4)C2)C3)no1`, the Ki on Cannabinoid receptor 2 [1] was above 1000 nM.

Consider `CCCCCOc1ccccc1-c1cc(C(=O)NC2CCCCCCC2)no1`, for which the figures for the Ki on Cannabinoid receptor 1 and on Cannabinoid receptor 2 [1] were above 3000 nM and 73.5 nM, respectively. The compound further registered an Activity in the data set with HT-29 of 17%. Further, the EC50 at Cannabinoid receptor 2 [2] came out at 1.8 nM. Also, the Ratio Ki in the data set filed under Homo sapiens is above 40.

`O=C(NC1C2CC3CC(C2)CC1C3)c1cc(-c2ccccc2)on1` (stereo unspecified) registered a Ki on Cannabinoid receptor 2 [1] above 1000 nM.

In the case of `CCCCCOc1ccccc1-c1cc(C(=O)N(CC(C)C)CC(C)C)no1`, the Ki on Cannabinoid receptor 1 was 33 nM; at Cannabinoid receptor 2 [1] it was 22.1 nM.

On Cannabinoid receptor 2 [1], `CCCCCOc1ccccc1-c1cc(C(=O)NN2CCCCC2)no1` registered an inhibition constant (Ki) of 600 nM.

As for `CCCCCOc1ccccc1-c1cc(C(=O)NC2CC2)no1`, the Ki at Cannabinoid receptor 2 [1] was above 1000 nM.

At Cannabinoid receptor 2 [1], `CCCCCOc1cccc(-c2cc(C(=O)NC34CC5CC(CC(C5)C3)C4)no2)c1` returned a Ki above 1000 nM.

`CCOc1ccccc1-c1cc(C(=O)NC23CC4CC(CC(C4)C2)C3)no1`: the Ki at Cannabinoid receptor 2 [1] is above 1000 nM.

As for `CCCCCOc1ccccc1-c1cc(C(=O)NC2C3CC4CC(C3)CC2C4)no1` (stereo unspecified), the Ki was above 3000 nM at Cannabinoid receptor 1 and 60.1 nM at Cannabinoid receptor 2 [1]. Besides, the Activity in the data set on HT-29 is 0%. Besides, the EC50 on Cannabinoid receptor 2 [2] was 14.8 nM. In the data set filed under Homo sapiens, the Ratio Ki is above 49.

On to `CCCCCOc1ccccc1-c1cc(C(=O)NC23CC4CC(CC2C4)C3)no1`, for which the Ratio came out at 11.5 with Mus musculus [3] and 19.9 in the data set on Mus musculus [4]. Further, the Activity entry in the data set with Mus musculus [5] is “Non-toxic”; in the data set on HT-29, 20%; with Mus musculus [9], 92.8%; in the data set with Mus musculus [10], 5.6 cm. For the same compound, the Ki is above 1000 nM on Cannabinoid receptor 1 and 9 nM at Cannabinoid receptor 2 [1]. Further, the result with Mus musculus [6] was inactive. Further, the outcome in the data set on Mus musculus [7] and with Mus musculus [8] was Active. Further, the EC50 at Cannabinoid receptor 2 [2] came to 4.8 nM. Also, the Ratio Ki in the data set listed under Homo sapiens is above 111.

Regarding `CCCCCOc1ccccc1-c1cc(C(=O)Nc2cccc3ccccc23)no1`, the inhibition constant (Ki) on Cannabinoid receptor 2 [1] was above 1000 nM.

`CCCCCOc1ccccc1-c1cc(C(=O)NCc2ccccc2)no1` came in with a Ki at Cannabinoid receptor 2 [1] above 3000 nM.

In the case of `CCCCCOc1ccccc1-c1cc(C(=O)NC2CCCCCC2)no1`, the Ratio in the data set with Mus musculus [3] was found to be 12.3; in the data set with Mus musculus [4], 13.2. Further, the Activity entry in the data set on Mus musculus [5] is on record as “Non-toxic”; in the data set with HT-29 it was 34%; in the data set with Mus musculus [9], 91.8%; in the data set on Mus musculus [10], 5.4 cm. Besides, the Ki at Cannabinoid receptor 1 was above 3000 nM; on Cannabinoid receptor 2 [1], 60.8 nM. Also, in the data set with Mus musculus [6], the outcome was inactive. The result in the data set on Mus musculus [7] and in the data set with Mus musculus [8] was Active. Also, at Cannabinoid receptor 2 [2], the 50% effective concentration (EC50) came out at 11.1 nM. In addition, the Ratio Ki in the data set listed under Homo sapiens was above 49.

The compound `CCCCCCCCOc1ccccc1-c1cc(C(=O)NC23CC4CC(CC(C4)C2)C3)no1` gave an inhibitory constant (Ki) on Cannabinoid receptor 2 [1] above 1000 nM.

As for `O=C(NCC12CC3CC(CC(C3)C1)C2)c1cc(-c2ccccc2)on1`, the inhibitory constant (Ki) on Cannabinoid receptor 2 [1] is above 1000 nM.

`CCCCCCOc1ccccc1-c1cc(C(=O)NC23CC4CC(CC(C4)C2)C3)no1`: the Ki at Cannabinoid receptor 1 is above 3000 nM; on Cannabinoid receptor 2 [1], 30.5 nM. The same compound came in with an Activity in the data set on HT-29 of 17%. For the same compound, at Cannabinoid receptor 2 [2], the EC50 is 3.4 nM. Moreover, the Ratio Ki in the data set filed under Homo sapiens is above 98.
